This excerpt belongs to a sample that is enriched for hits.
GSK3B inh = human GSK3beta kinase inhibitors, primary screen, biochemical, cell-free homogeneous, HTS | GST-GSK3beta kinase, ADP-Glo luminescence, 60 min; hits give low values | activity score (negative = inhibition), % at 10 µM | 0.038% of 300,000 active;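 active means more than half of replicate wells score below -50%, meaning over 50% inhibition versus plate controls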;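 further: 0% = median DMSO wells and -100% = median GW8510 positive control wells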
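Assay system: GST-tagged human GSK3beta kinase, cell-free; Input: 1.6 ng GSK3beta; Medium: Tris/MgCl2 kinase buffer; Timing: 60 min enzyme reaction, room temperature; Signal: ADP-Glo luminescence quantifying ADP generated by kinase; Evaluation: score relative to plate controls; Benchmarks: DMSO neutral wells and GW8510 at 20 µM as positive.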
Dyrk1A ADPGlo = rat Dyrk1A kinase inhibitors, primary screen, biochemical, single point, plate reader; ADP-Glo luminescence, NFATc1 peptide; inhibition, % at 12.5 µM; 0.43% of 310,000 active; AID 504441, 2011; in the data active means inhibition above about 50%;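 further: plate controls were vehicle with enzyme for no effect and no enzyme for full effect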
STK33 inh = inhibitors of purified STK33 kinase, primary screen, biochemical, ADP-Glo luminescence, homogeneous, cell-free | inhibition, % at 10 µM | 0.073% of 320,000 active | MBP phosphorylation | Serine/threonine-protein kinase 33 (Homo sapiens), Q9BYT3;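 active means inhibition at or above 25%, using the most active replicate where run in duplicate; inactive means inhibition below 25%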
GSK3A inh = blockers of GSK3A enzyme activity – biochemical, luminescence, cell-free homogeneous, HTS, primary screen; AID 2650, 2010; GSK-3 alpha kinase, ADP-Glo luminescence, 60 min; Glycogen synthase kinase-3 alpha (Homo sapiens), P49840; 0.1% of 320,000 active; inhibition, % at 10 µM;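 active means more than half of replicates show inhibition above 20%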;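 further: GST-tagged GSK-3 alpha with peptide substrate and 25 µM ATP; 0% = DMSO neutral wells and 100% = GW8510 positive control wells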
Target sequence (P49840 whole entry, looked up): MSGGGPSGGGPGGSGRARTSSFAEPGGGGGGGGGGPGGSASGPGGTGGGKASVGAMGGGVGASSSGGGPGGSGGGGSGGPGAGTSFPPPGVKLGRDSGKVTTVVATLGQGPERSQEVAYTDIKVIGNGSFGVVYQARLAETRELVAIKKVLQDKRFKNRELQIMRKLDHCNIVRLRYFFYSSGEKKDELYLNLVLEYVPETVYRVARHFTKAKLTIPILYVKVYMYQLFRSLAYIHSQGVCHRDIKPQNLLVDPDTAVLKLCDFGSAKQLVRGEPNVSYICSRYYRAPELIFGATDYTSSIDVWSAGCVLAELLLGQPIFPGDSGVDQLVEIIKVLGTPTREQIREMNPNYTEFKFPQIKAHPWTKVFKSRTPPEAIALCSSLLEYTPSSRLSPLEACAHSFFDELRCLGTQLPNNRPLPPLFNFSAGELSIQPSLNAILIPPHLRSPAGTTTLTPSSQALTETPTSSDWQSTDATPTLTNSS
CDK5 inh = inhibitors of human CDK5/p35 kinase, primary screen, biochemical, single concentration | Cyclin-dependent kinase 5 (Homo sapiens) + Cyclin-dependent kinase 5 activator 1 (Homo … | Recombinant CDK5/p35, ADP-Glo luminescence, 60 min | inhibition, % at 10 µM | 0.01% of 330,000 active | AID 488839, 2010;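 active means highest replicate inhibition of at least 50% and at least 75% of replicates reaching 50%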;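 further: plate controls were DMSO neutral control for no effect and GW8510 at 10 µM for full effect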
Dyrk1A artifact = ADP-Glo luciferase interference without Dyrk1A, dose response, artefact control for Dyrk1A inhibitor project, biochemical, luminescence, cherry-pick, set 02. ADP-Glo luciferase artifact assay, no Dyrk1A. AID 588348, 2011. 1,300 tested, under 10 active. AC50, µM (highest dose often 12 µM), for the others: at the highest dose activity change, negative = inhibition. shares compounds with Dyrk1A ADPGlo;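 active means fitted half-maximal dose AC50 no more than ten times the top valid tested dose, with luminescence dropping as dose rises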
Numbers without * were called inactive.

What do the screens show for `Cc1ccc(-c2nn[nH]n2)cc1Cl`?
GSK3B inh: -3.5; Dyrk1A ADPGlo: 53.2*; STK33 inh: -0.4; GSK3A inh: 4.9; CDK5 inh: -0.7; Dyrk1A artifact: 7.6%

What do the screens show for `c1ccc2c(-c3nc(C4CCCCC4)no3)cc(-c3ccncc3)nc2c1`?
GSK3B inh: 0.1; Dyrk1A ADPGlo: 71.6*; STK33 inh: -0.1; GSK3A inh: -1.0; CDK5 inh: 0.5; Dyrk1A artifact: 7.6%

How did O=c1cc(-c2ccc(O)cc2)oc2c(O)c(O)c(O)c(O)c12 do in these assays?
Dyrk1A ADPGlo: 54.4*; STK33 inh: 15.7; GSK3A inh: 10.0; CDK5 inh: 2.5; Dyrk1A artifact: 10.4%

What do the screens show for `O=C1N/C(=N/S(=O)(=O)Cc2ccccc2)S/C1=C/c1ccc2c(c1)OCO2`?
GSK3B inh: -3.3; Dyrk1A ADPGlo: 92.0*; STK33 inh: 14.6; GSK3A inh: 71.1*; CDK5 inh: 1.4; Dyrk1A artifact: 7.8%

Results for CC1(C)OC(=O)C(=Cc2ccc(-c3ccc(S(N)(=O)=O)cc3)o2)C(=O)O1 ?
GSK3B inh: 0.2; Dyrk1A ADPGlo: -1.2; STK33 inh: -1.3; GSK3A inh: -1.3; CDK5 inh: -0.1

How did CC(=O)N1C(=O)C(=C2C=C(C)OC(C)=C2)c2ccccc21 do in these assays?
GSK3B inh: -2.8; Dyrk1A ADPGlo: 3.6; STK33 inh: 0.4; GSK3A inh: -0.9; CDK5 inh: 1.7

What do the screens show for `Cc1ccccc1-n1c(C)cc(/C=C2/C(=N)N3C(c4ccccc4)=CSC3=NC2=O)c1C`?
GSK3B inh: 2.7; Dyrk1A ADPGlo: 2.3; STK33 inh: -1.2; GSK3A inh: -3.5; CDK5 inh: 0.8

How did O=C(Nc1ccc2ccccc2n1)c1ccccc1 do in these assays?
GSK3B inh: 0.3; Dyrk1A ADPGlo: 51.1*; STK33 inh: 0.6; GSK3A inh: -1.6; CDK5 inh: 1.4; Dyrk1A artifact: 8.1%

How did C=C(C)[C@@H](O)COc1c2ccoc2cc2oc(=O)ccc12 do in these assays?
Dyrk1A ADPGlo: 58.9*; STK33 inh: 1.7; GSK3A inh: 6.1; CDK5 inh: 0.8; Dyrk1A artifact: 7.7%

How did Cc1ccc(CSc2nnc(SCC(=O)N/N=C/c3ccc(C(=O)O)cc3)s2)cc1 do in these assays?
GSK3B inh: -10.2; Dyrk1A ADPGlo: -6.0; STK33 inh: -1.0; GSK3A inh: 3.2; CDK5 inh: 2.7

Results for COc1ccc(/C=C/C(=O)Nc2cccc(C(C)=O)c2)cc1 ?
GSK3B inh: 1.4; Dyrk1A ADPGlo: 56.2*; STK33 inh: 1.9; GSK3A inh: -3.4; CDK5 inh: -1.6; Dyrk1A artifact: 6.5%

What do the screens show for `CC1CCc2sc(NC(=O)c3ccc(N4C(=O)CCC4=O)cc3)c(C(N)=O)c2C1` (centres undefined)?
GSK3B inh: -4.0; Dyrk1A ADPGlo: 13.8; STK33 inh: 1.2; GSK3A inh: 0.3; CDK5 inh: 1.5

How did CC(=O)Nc1nc(C)c(-c2csc(Nc3ccc(O)cc3)n2)s1 do in these assays?
Dyrk1A ADPGlo: 76.4*; STK33 inh: 12.9; GSK3A inh: 24.3; CDK5 inh: 3.0; Dyrk1A artifact: 7.6%

How did Cc1cc(C)cc(NC(=S)Nc2ccc3cn[nH]c3c2)c1 do in these assays?
GSK3B inh: -4.2; Dyrk1A ADPGlo: 48.0; CDK5 inh: 1.6

What do the screens show for `CC(=O)NC12CC3CC(C1)CC(C(=O)Nc1nc4ccc(F)cc4s1)(C3)C2`?
GSK3B inh: 0.7; Dyrk1A ADPGlo: 78.6*; STK33 inh: 2.3; GSK3A inh: -2.0; CDK5 inh: -2.1; Dyrk1A artifact: 7.1%

How did CN(C)/C=C/c1onc(-c2ccccc2Cl)c1C#N do in these assays?
GSK3B inh: 0.8; Dyrk1A ADPGlo: 0.5; STK33 inh: -0.4; GSK3A inh: -2.0; CDK5 inh: -3.0

What do the screens show for `CCOC(=O)CSC1=NC(=O)/C(=C\c2ccc(OC(C)=O)cc2)S1`?
GSK3B inh: -13.4; Dyrk1A ADPGlo: 85.9*; STK33 inh: 12.0; GSK3A inh: 12.9; CDK5 inh: -1.5; Dyrk1A artifact: 8.5%

What do the screens show for `C=CCNC(=S)Nc1ccc2cn[nH]c2c1`?
GSK3B inh: -6.1; Dyrk1A ADPGlo: 70.0*; STK33 inh: 24.1; GSK3A inh: 23.0; CDK5 inh: 10.6; Dyrk1A artifact: 7.3%

What do the screens show for `COc1ccc(Cl)cc1C(=O)NCc1cnn(C)c1C`?
GSK3B inh: 1.9; Dyrk1A ADPGlo: -0.4; STK33 inh: -0.9; GSK3A inh: -1.3; CDK5 inh: 0.8

What do the screens show for `O=C(Nc1cccc2nsnc12)c1ccc2c(c1)OCO2`?
GSK3B inh: 3.4; Dyrk1A ADPGlo: 54.0*; STK33 inh: 1.6; GSK3A inh: 0.4; CDK5 inh: 0.2; Dyrk1A artifact: 1.5%

How did COC(=O)NNC(=O)COc1ccc(Cl)cc1 do in these assays?
GSK3B inh: 1.8; Dyrk1A ADPGlo: 84.2*; STK33 inh: -1.1; GSK3A inh: 1.2; CDK5 inh: 0.0; Dyrk1A artifact: 6.9%

How did Cc1cc(NCCCn2ccnc2)n2ncc(-c3ccc(Cl)cc3)c2n1 do in these assays?
GSK3B inh: -8.5; Dyrk1A ADPGlo: 56.5*; STK33 inh: 18.1; GSK3A inh: 11.9; CDK5 inh: 1.3; Dyrk1A artifact: 9.6%

Results for Cc1nc(SCc2ccccc2C)n[nH]1 ?
GSK3B inh: -1.1; Dyrk1A ADPGlo: 0.9; STK33 inh: -0.6; GSK3A inh: 1.5; CDK5 inh: 2.9

How did CCn1cc(/C=C(\NC(=O)c2ccccc2F)C(=O)NCCCN2CCOCC2)c2ccccc21 do in these assays?
GSK3B inh: -1.7; STK33 inh: -0.9; GSK3A inh: -1.0

What do the screens show for `O=C(CNC(=O)c1sc2ccccc2c1Cl)NCc1cccnc1`?
GSK3B inh: -4.0; Dyrk1A ADPGlo: -1.8; STK33 inh: -2.0; GSK3A inh: -1.0; CDK5 inh: -5.0

What do the screens show for `COc1ccc(-c2coc3cc(O)ccc3c2=O)cc1O`?
GSK3B inh: -12.0; Dyrk1A ADPGlo: 56.5*; STK33 inh: 4.5; GSK3A inh: 10.0; CDK5 inh: 1.6; Dyrk1A artifact: 9.2%

Results for O=C(Nc1ccc(F)cc1F)c1csc(-c2cccs2)n1 ?
GSK3B inh: -0.1; STK33 inh: -0.8; GSK3A inh: 1.6; CDK5 inh: 1.0

Results for CCCC1(C(=O)O)NC(c2cccc(OC)c2O)C2C(=O)N(c3ccccc3)C(=O)C21 (centres undefined) ?
GSK3B inh: 6.0; Dyrk1A ADPGlo: 2.0; STK33 inh: -3.0; GSK3A inh: -1.0; CDK5 inh: 1.3

From PubChem BioAssay
